Results reported in ChEMBL document CHEMBL1122852, “Imidazo[1,5-d][1,2,4]triazines as potential antiasthma agents” (J Med Chem, 1985).

species: Homo sapiens; test: Inhibitory activity against histamine release from antigen-challenged, sensitized human basophils; type: functional; settings: not given
How it was run: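 Histamine release was induced by antigen challenge of sensitized human basophils in vitro. Compounds were first screened at a single concentration. Those reducing release by more than 50% went on to concentration-response testing to estimate IC50. Values are given with standard error and number of experiments.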

In the case of `C=CCn1nc(C)c2c(C)nc(CCC)n2c1=O`, the IC50 is reported as > 48 µM.

same assay, conditions: Homo sapiens

`C=CCn1nc(C)c2c(C)nc(CCC)n2c1=O` and `CCCc1nc(C)c2c(C)nn(CC)c(=O)n12` cannot be ordered by IC50: 69 µM for the first, > 48 µM for the second.

`Cc1nc(-c2ccccc2)n2c(S)nncc12` and `Cc1nc(Cc2ccccc2)n2c(O)nncc12` cannot be ordered by IC50: > 48 µM for the first, > 48 µM for the second.

`CCCc1ncc2cnnc(SC)n12` and `CCCc1ncc2cnnc(S)n12` cannot be ordered by IC50: > 48 µM for the first, > 48 µM for the second.

`Cc1nc(C)n2c(S)nncc12` and `Cc1ncc2cnnc(S)n12` cannot be ordered by IC50: > 48 µM for the first, > 48 µM for the second.

Compared with `CCCc1nc(C)c2cnn(C)c(=O)n12`, `C=CCn1ncc2c(C)nc(CCC)n2c1=O` is 2-fold higher in IC50: 20 µM for the first, 40 µM for the second.

`CCCc1nc(C)c2n1C(SC)=NNC2c1ccccc1` (stereo not given) and `CCCc1nc(C)c2c(-c3ccccc3)nnc(O)n12` cannot be ordered by IC50: > 48 µM for the first, > 48 µM for the second.

`CCCc1nnc(SC)n2c(CCC)nc(C)c12` and `CCCCc1nnc(O)n2c(CCC)nc(C)c12` cannot be ordered by IC50: > 48 µM for the first, > 48 µM for the second.

`CCOC(=O)Cn1ncc2cnc(COC)n2c1=O` and `COCc1ncc2cnnc(O)n12` cannot be ordered by IC50: > 48 µM for the first, > 48 µM for the second.

`CNc1nncc2c(C)ncn12` and `Cc1ncn2c(S)nncc12` cannot be ordered by IC50: > 48 µM for the first, > 48 µM for the second.

`C=CCSc1nncc2cnc(COC)n12` and `C=CCSc1nncc2cnc(C)n12` are within 1.5-fold of each other in IC50: 79 µM for the first, 61 µM for the second.

`CCc1nc(C)c2cnnc(SC)n12` and `CCCc1nc(C)c2cnnc(SCC(=O)OCC)n12` cannot be ordered by IC50: > 48 µM for the first, > 48 µM for the second.

Compared with `Oc1nnc(-c2ccccc2)c2cncn12`, `Cc1nc(C(C)C)n2c(O)nnc(-c3ccccc3)c12` is higher in IC50: 19 µM for the first, > 48 µM for the second. The first is the more potent here.

`Oc1nncc2c(Br)nc(Cc3ccccc3)n12` and `Oc1nncc2cnc(Cc3ccccc3)n12` cannot be ordered by IC50: > 48 µM for the first, > 48 µM for the second.

`CCn1ncc2c(C)nc(C(C)C)n2c1=O` and `C=CCn1ncc2c(C)nc(C(C)C)n2c1=O` cannot be ordered by IC50: > 48 µM for the first, > 48 µM for the second.

`C=CCn1ncc2c(C)nc(C(C)(C)C)n2c1=O` and `C=CCn1ncc2c(C)nc(C)n2c1=O` cannot be ordered by IC50: > 48 µM for the first, 73 µM for the second.

`CCCc1ncn2c(S)nncc12` and `CCc1ncn2c(S)nncc12` cannot be ordered by IC50: > 48 µM for the first, > 48 µM for the second.

`CSc1nncc2cnc(C)n12` and `C=CCn1ncc2cnc(C)n2c1=S` cannot be ordered by IC50: > 48 µM for the first, > 48 µM for the second.

`Cn1ncc2cnc(Cc3ccccc3)n2c1=O` and `CCCc1nc(C)c2c(C)nn(CC(=O)c3ccccc3)c(=O)n12` cannot be ordered by IC50: > 48 µM for the first, > 48 µM for the second.

`C=CCn1ncc2c(CC)ncn2c1=O` and `C=CCn1ncc2c(C)nc(CC)n2c1=O` cannot be ordered by IC50: > 48 µM for the first, > 48 µM for the second.

First: CCCc1nc(C)c2c(C)nnc(S)n12
Second: CCCc1nc(C)c2c(CC)nnc(S)n12
The IC50 of the first is lower: 45 µM for the first, > 48 µM for the second. The first is the more potent here.

`CCc1nnc(O)n2c(C)nc(C)c12` and `CCCc1nnc(O)n2c(C)ncc12` cannot be ordered by IC50: > 48 µM for the first, > 48 µM for the second.

`CC(=O)N(C1=NNCC1)c1nncc2c(C)ncn12` and `CCCc1ncn2c(O)nncc12` cannot be ordered by IC50: > 48 µM for the first, > 48 µM for the second.

First: C=CCn1nc(CCC)c2c(C)nc(CCC)n2c1=O
Second: CCCc1nn(C)c(=O)n2c(CCC)nc(C)c12
The IC50 of the first is 1.6-fold higher: 29 µM for the first, 18 µM for the second. The second is the more potent here.

`C(=C\CSc1nncc2cncn12)/CSc1nncc2cncn12` and `CCOC(=O)CSc1nncc2cncn12` cannot be ordered by IC50: > 48 µM for the first, > 48 µM for the second.

Going from `c1nc(Nc2nncc3cncn23)n[nH]1` to `CCOC(=O)C(C)Sc1nncc2cncn12` (stereo not given), the IC50 rises from 46 µM to > 48 µM. The first is the more potent here.

`CCn1ncc2cncn2c1=S` and `CN1CCN(c2nncc3cncn23)CC1` cannot be ordered by IC50: > 48 µM for the first, > 48 µM for the second.

`Cc1nnc(S)n2cncc12` and `CC(C)c1ncn2c(S)nncc12` cannot be ordered by IC50: > 48 µM for the first, > 48 µM for the second.

First: Oc1nnc(Br)c2c(Br)nc(Br)n12
Second: CCCc1nc(Br)c2c(Br)nnc(O)n12
The IC50 of the first is 1.8-fold lower: 27 µM for the first, 48 µM for the second. The first is the more potent here.

`CCCc1nc(C)c2cnn(C/C=C/C(=O)OCC)c(=O)n12` and `C=CCn1ncc2c(C)nc(CCC)n2c1=S` cannot be ordered by IC50: > 48 µM for the first, > 48 µM for the second.

`CCCc1nc(C)c2c(C)nn(CCC)c(=O)n12` and `C=C=Cn1nc(C)c2c(C)nc(CCC)n2c1=O` cannot be ordered by IC50: > 48 µM for the first, > 48 µM for the second.

Going from `CCOC(=O)CSc1nncc2c(C)nc(C)n12` to `CC(C)(C)c1nc(Br)c2cnnc(O)n12`, the IC50 falls from > 48 µM to 19 µM.

`COCc1ncc2cnnc(NCCN(C)C)n12` and `COCc1ncc2n1C(NCCN(C)C)NN=C2NCCN(C)C` (stereo not given) cannot be ordered by IC50: > 48 µM for the first, > 48 µM for the second.
